Measured values taken from ChEMBL document CHEMBL1806443, “Novel imidazo[4,5-b]pyridine and triaza-benzo[c]fluorene derivatives: synthesis, antiproliferative activity and DNA binding studies” (Eur J Med Chem, 2011).
The source made the active and inactive calls. No cut-off for these calls is given here.

Columns and labels:
SW-620 [1] = assay: Cell cycle arrest in human SW620 cells assessed as accumulation at subG1 phase at 5 uM after 48 hrs by propidium iodide staining based flow cytometeric analysis (reference value: 29.1 +/- 1.1%); assay type: functional
Method in brief: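 Cells seeded at 3 × 10^4 per well and treated 24 h later with 1, 5 or 10 µM for 24 and 48 h. Adherent and floating cells were pooled, washed in PBS and fixed in 70% ethanol. They were then stained with propidium iodide 10 µg/mL plus RNase A 0.2 µg/mL. Flow cytometry counted 10000 events; each point was run in triplicate; significance was taken at p < 0.05.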

SW-620 [2] = assay: Cell cycle arrest in human SW620 cells assessed as accumulation at G1 phase at 5 uM after 48 hrs by propidium iodide staining based flow cytometeric analysis (reference value: 52.7 +/- 0.9%); assay type: functional
MCF7 [3] = assay: Antiproliferative activity against human MCF7 cells after 72 hrs by MTT assay; assay type: functional, cell-based; conditions: Homo sapiens, MCF7, 72 h
Method in brief: (§1)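 Monolayer cells in DMEM with 10% FBS, 2 mM L-glutamine, penicillin and streptomycin at 37 °C, 5% CO2. Seeded at 3000-6000 cells/well by doubling time on day 0. Five 10-fold dilutions (0.01–100 µM) were added and incubated 72 h. MTT read-out, converted to percentage growth. IC50 by linear regression between bracketing concentrations. Quadruplicate points, three independent experiments, ANOVA/Tukey p<0.05.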

MIA PaCa-2 [4] = assay: Cell cycle arrest in human MIAPaCa2 cells assessed as accumulation at G1 phase at 10 uM after 48 hrs by propidium iodide staining based flow cytometeric analysis (reference value: 65.2 +/- 1.9%); assay type: functional
SW-620 [5] = assay: Cell cycle arrest in human SW620 cells assessed as accumulation at G1 phase at 1 uM after 48 hrs by propidium iodide staining based flow cytometeric analysis (reference value: 52.7 +/- 0.9%); assay type: functional
MIA PaCa-2 [6] = assay: Cell cycle arrest in human MIAPaCa2 cells assessed as accumulation at G2/M phase at 5 uM after 24 hrs by propidium iodide staining based flow cytometeric analysis (reference value: 19.5 +/- 3.9%); assay type: functional
SW-620 [7] = assay: Cell cycle arrest in human SW620 cells assessed as accumulation at G1 phase at 10 uM after 48 hrs by propidium iodide staining based flow cytometeric analysis (reference value: 52.7 +/- 0.9%); assay type: functional
WI-38 = assay: Cytostatic activity against human WI38 cells at 1 to 10 uM after 72 hrs by MTT assay; assay type: ADME, cell-based; conditions: wi-38, 72 h
Method in brief: (§2)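 Monolayers in DMEM with 10% FBS, 2 mM L-glutamine, penicillin and streptomycin (37 °C, 5% CO2) were seeded at 3000–6000 cells/well on day 0. Five 10-fold dilutions (0.01–100 µM) were added, followed by 72-h incubation and MTT read-out. Absorbances were converted to percentage growth by the NIH formulae. Each point was run in quadruplicate in three experiments; ANOVA with Tukey test.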

MIA PaCa-2 [8] = assay: Cell cycle arrest in human MIAPaCa2 cells assessed as accumulation at subG1 phase at 5 uM after 24 hrs by propidium iodide staining based flow cytometeric analysis (reference value: 48.7 +/- 0.7%); assay type: functional
SW-620 [9] = assay: Cytostatic activity against human SW620 cells at 1 to 10 uM after 72 hrs by MTT assay; assay type: functional, cell-based; method in brief: as §2
MIA PaCa-2 [10] = assay: Cytostatic activity against human MIAPaCa2 cells at 1 to 10 uM after 72 hrs by MTT assay; assay type: functional, cell-based; method in brief: as §2
SW-620 [11] = assay: Cell cycle arrest in human SW620 cells assessed as accumulation at S phase at 1 uM after 48 hrs by propidium iodide staining based flow cytometeric analysis (reference value: 31.9 +/- 1%); assay type: functional
MIA PaCa-2 [12] = assay: Cell cycle arrest in human MIAPaCa2 cells assessed as accumulation at subG1 phase at 1 uM after 24 hrs by propidium iodide staining based flow cytometeric analysis (reference value: 48.7 +/- 0.7%); assay type: functional
Nucleic Acid = assay: Binding affinity to calf thymus DNA assessed as hypochromic changes at 347 nm wavelength by UV-Vis spectrophotometric titrations; assay type: nucleic-acid assay; conditions: Bos taurus
Method in brief: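 UV/Vis titration: aliquots of ct-DNA (concentration as phosphate) added to compound solution in sodium cacodylate buffer pH 7.0, I = 0.05 mol dm^-3, 1 cm quartz cuvettes. Hypochromism followed at band maxima. Compound absorbance linear up to 2.0 × 10^-5 mol dm^-3. Binding data fitted by the Scatchard equation.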

SW-620 [13] = assay: Cell cycle arrest in human SW620 cells assessed as accumulation at G2/M phase at 10 uM after 48 hrs by propidium iodide staining based flow cytometeric analysis (reference value: 16.1 +/- 0.9%); assay type: functional
MIA PaCa-2 [14] = assay: Cell cycle arrest in human MIAPaCa2 cells assessed as accumulation at S phase at 10 uM after 24 hrs by propidium iodide staining based flow cytometeric analysis (reference value: 29.2 +/- 4.2%); assay type: functional
SW-620 [15] = assay: Cell cycle arrest in human SW620 cells assessed as accumulation at G2/M phase at 10 uM after 24 hrs by propidium iodide staining based flow cytometeric analysis (reference value: 22.3 +/- 2.9%); assay type: functional
MIA PaCa-2 [16] = assay: Induction of apoptosis in human MIAPaCa2 cells assessed as morphological change after 24 to 48 hrs by microscopic analysis; assay type: functional, cell-based
Method in brief: (§3)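 Cells were seeded at 3 × 10^4 per well and exposed 24 h later to 1, 5 or 10 µM for 24 and 48 h. Apoptotic morphology (cell shrinkage, chromatin condensation) was scored by inverted light microscopy at 200× magnification.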

MIA PaCa-2 [17] = assay: Cell cycle arrest in human MIAPaCa2 cells assessed as accumulation at S phase at 5 uM after 24 hrs by propidium iodide staining based flow cytometeric analysis (reference value: 29.2 +/- 4.2%); assay type: functional
SW-620 [18] = assay: Antiproliferative activity against human SW620 cells after 72 hrs by MTT assay; assay type: functional, cell-based; conditions: Homo sapiens, SW-620, 72 h; method in brief: as §1
SW-620 [19] = assay: Cell cycle arrest in human SW620 cells assessed as accumulation at G1 phase at 5 uM after 24 hrs by propidium iodide staining based flow cytometeric analysis (reference value: 29.3 +/- 1.5%); assay type: functional
MCF7 [20] = assay: Cytostatic activity against human MCF7 cells at 1 to 10 uM after 72 hrs by MTT assay; assay type: functional, cell-based; method in brief: as §2
SW-620 [21] = assay: Cell cycle arrest in human SW620 cells assessed as accumulation at subG1 phase at 1 uM after 48 hrs by propidium iodide staining based flow cytometeric analysis (reference value: 29.1 +/- 1.1%); assay type: functional
MIA PaCa-2 [22] = assay: Cell cycle arrest in human MIAPaCa2 cells assessed as accumulation at S phase at 1 uM after 24 hrs by propidium iodide staining based flow cytometeric analysis (reference value: 29.2 +/- 4.2%); assay type: functional
SK-BR-3 = assay: Antiproliferative activity against human SKBR3 cells at 0.1 to 10 uM after 72 hrs by MTT assay; assay type: functional, cell-based; method in brief: as §1
SW-620 [23] = assay: Cell cycle arrest in human SW620 cells assessed as accumulation at S phase at 10 uM after 24 hrs by propidium iodide staining based flow cytometeric analysis (reference value: 48.4 +/- 1.4%); assay type: functional
SW-620 [24] = assay: Induction of apoptosis in human SW620 cells assessed as morphological change at 5 to 10 uM after 24 to 48 hrs by microscopic analysis; assay type: functional, cell-based; method in brief: as §3

SMILES: Cl.c1cnc2nc3ccc4ccc(C5=NCCN5)cc4n3c2c1
- Activity (SW-620 [1]): 47.6%
- Activity (SW-620 [2]): 90.9%
- IC50 (MCF7 [3]): 6.54 µM
- Activity (MIA PaCa-2 [4]): 26.1%
- Activity (SW-620 [5]): 35.1%
- Activity (MIA PaCa-2 [6]): 18.3%
- Activity (SW-620 [7]): 39.9%
- Activity (WI-38): Toxic
- Activity (MIA PaCa-2 [8]): 53.4%
- Activity (SW-620 [9]): Active
- Activity (MIA PaCa-2 [10]): Active
- Activity (SW-620 [11]): 45.4%
- Activity (MIA PaCa-2 [12]): 57.8%
- Activity (Nucleic Acid): 45%
- Activity (SW-620 [13]): 18.2%
- Activity (MIA PaCa-2 [14]): 29.3%
- Activity (SW-620 [15]): 19.2%
- Activity (MIA PaCa-2 [16]): Dose-dependent effect
- Activity (MIA PaCa-2 [17]): 59.3%
- IC50 (SW-620 [18]): 0.64 µM
- Activity (SW-620 [19]): 86.1%
- Activity (MCF7 [20]): Active
- Activity (SW-620 [21]): 25.4%
- Activity (MIA PaCa-2 [22]): 37.4%
- Activity (SK-BR-3): Active
- Activity (SW-620 [23]): 47.3%
- Activity (SW-620 [24]): Active
